The source of these data is ChEMBL document CHEMBL5696442, “Discovery of type II inhibitors of TGFβ-activated kinase 1 (TAK1) and mitogen-activated protein kinase kinase kinase kinase 2 (MAP4K2)” (J Med Chem, 2015).

Test [1] addresses T1, Dual specificity mitogen-activated protein kinase kinase 5 (Homo sapiens) (UniProt Q13163).
T1 sequence (whole entry): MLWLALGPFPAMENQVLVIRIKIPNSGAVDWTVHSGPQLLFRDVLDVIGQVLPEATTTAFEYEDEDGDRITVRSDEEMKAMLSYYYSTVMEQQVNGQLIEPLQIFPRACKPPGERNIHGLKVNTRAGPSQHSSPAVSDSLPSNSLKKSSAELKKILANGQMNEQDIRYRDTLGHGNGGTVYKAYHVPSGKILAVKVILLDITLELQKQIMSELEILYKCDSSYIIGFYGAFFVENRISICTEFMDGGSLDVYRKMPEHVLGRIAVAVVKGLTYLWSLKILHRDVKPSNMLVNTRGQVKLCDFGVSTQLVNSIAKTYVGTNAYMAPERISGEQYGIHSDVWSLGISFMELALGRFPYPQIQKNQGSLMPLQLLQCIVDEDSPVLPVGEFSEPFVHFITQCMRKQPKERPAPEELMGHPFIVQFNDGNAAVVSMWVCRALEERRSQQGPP
Briefly: Inhibition of MAP2K5 Lys2 labeling site in human A-375 cells at 0.05 uM by KiNativ Profiling analysis relative to control. It counts as cell-based.

Test [2] concerns the target Phosphatidylinositol 4,5-bisphosphate 3-kinase catalytic subunit beta isoform (Homo sapiens) (UniProt P42338). Briefly: Inhibition of PIK3CB ATP labeling site in human A-375 cells at 0.05 uM by KiNativ Profiling analysis relative to control. It counts as cell-based.
In test [3] the target is Serine/threonine-protein kinase 38 (Homo sapiens) (UniProt Q15208). Briefly: Inhibition of NDR1 Lys1 labeling site in human A-375 cells at 5 uM by KiNativ Profiling analysis relative to control. It counts as cell-based.
In test [4] the target is Tyrosine-protein kinase Fyn (Homo sapiens) (UniProt P06241). Description: Inhibition of FYN ACT labeling site in human A-375 cells at 0.5 uM by KiNativ Profiling analysis relative to control. It counts as cell-based.
In test [5] the target is Cyclin-dependent kinase 10 (Homo sapiens) (UniProt Q15131). Briefly: Inhibition of CDK10 Lys2 labeling site in human A-375 cells at 5 uM by KiNativ Profiling analysis relative to control. Format: cell-based. Put shortly:
(§1)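 Intact A375 melanoma cells were treated with compound at 5 or 0.5 μM, then lysed. Lysate kinases were labeled with a lysine-reactive ATP or ADP-biotin probe (KiNativ). Inhibition is read as protection of each kinase labeling site from probe labeling.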

In test [6] the target is Tyrosine-protein kinase ABL2 (Homo sapiens, UniProt P42684). Briefly: Inhibition of ARG ACT labeling site in human A-375 cells at 5 uM by KiNativ Profiling analysis relative to control. It counts as cell-based. Put shortly: as §1
Test [7] has as its target Serine/threonine-protein kinase 26 (Homo sapiens) (UniProt Q9P289). Description: Inhibition of MST4 ACT labeling site in human A-375 cells at 0.5 uM by KiNativ Profiling analysis relative to control. Format: cell-based.
The target of test [8] is T2, Mixed lineage kinase domain-like protein (Homo sapiens) (UniProt Q8NB16).
T2 sequence (whole entry): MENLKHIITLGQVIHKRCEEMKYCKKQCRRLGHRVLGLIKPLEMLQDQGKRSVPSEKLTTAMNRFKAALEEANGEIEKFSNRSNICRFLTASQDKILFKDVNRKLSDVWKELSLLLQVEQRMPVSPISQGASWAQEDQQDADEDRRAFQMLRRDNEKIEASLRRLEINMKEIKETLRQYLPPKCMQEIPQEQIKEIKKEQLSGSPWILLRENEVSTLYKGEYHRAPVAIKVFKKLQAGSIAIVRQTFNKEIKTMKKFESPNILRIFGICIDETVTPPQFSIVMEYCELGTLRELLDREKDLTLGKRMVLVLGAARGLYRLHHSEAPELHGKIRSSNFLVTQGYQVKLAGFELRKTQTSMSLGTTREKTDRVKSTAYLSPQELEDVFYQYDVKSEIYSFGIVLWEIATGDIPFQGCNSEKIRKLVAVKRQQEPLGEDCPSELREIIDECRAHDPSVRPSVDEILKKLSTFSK
Briefly: Inhibition of MLKL Lys1 labeling site in human A-375 cells at 0.05 uM by KiNativ Profiling analysis relative to control. Format: cell-based.

Test [9] has as its target T3, Serine/threonine-protein kinase ULK3 (Homo sapiens) (UniProt Q6PHR2).
T3 sequence (whole entry): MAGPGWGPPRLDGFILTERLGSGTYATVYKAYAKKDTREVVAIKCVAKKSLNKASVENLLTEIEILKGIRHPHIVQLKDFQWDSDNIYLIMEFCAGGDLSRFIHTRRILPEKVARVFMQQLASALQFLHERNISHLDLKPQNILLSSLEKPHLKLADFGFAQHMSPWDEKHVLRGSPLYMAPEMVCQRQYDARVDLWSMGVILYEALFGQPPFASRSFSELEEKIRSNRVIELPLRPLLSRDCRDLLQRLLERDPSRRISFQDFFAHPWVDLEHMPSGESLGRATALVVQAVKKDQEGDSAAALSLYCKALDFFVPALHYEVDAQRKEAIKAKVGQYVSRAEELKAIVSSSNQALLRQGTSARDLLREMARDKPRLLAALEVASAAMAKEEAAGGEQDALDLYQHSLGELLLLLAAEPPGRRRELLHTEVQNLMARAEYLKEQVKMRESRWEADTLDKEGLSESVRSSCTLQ
Briefly: Inhibition of ULK3 Lys2 labeling site in human A-375 cells at 5 uM by KiNativ Profiling analysis relative to control. It counts as cell-based.

For test [10], the target named is Tyrosine-protein kinase Lyn (Homo sapiens, UniProt P07948). Briefly: Inhibition of LYN (unknown origin) Lys1 labeling site by KiNativ Profiling analysis.
Sequence of Tyrosine-protein kinase Lyn (P07948 whole entry): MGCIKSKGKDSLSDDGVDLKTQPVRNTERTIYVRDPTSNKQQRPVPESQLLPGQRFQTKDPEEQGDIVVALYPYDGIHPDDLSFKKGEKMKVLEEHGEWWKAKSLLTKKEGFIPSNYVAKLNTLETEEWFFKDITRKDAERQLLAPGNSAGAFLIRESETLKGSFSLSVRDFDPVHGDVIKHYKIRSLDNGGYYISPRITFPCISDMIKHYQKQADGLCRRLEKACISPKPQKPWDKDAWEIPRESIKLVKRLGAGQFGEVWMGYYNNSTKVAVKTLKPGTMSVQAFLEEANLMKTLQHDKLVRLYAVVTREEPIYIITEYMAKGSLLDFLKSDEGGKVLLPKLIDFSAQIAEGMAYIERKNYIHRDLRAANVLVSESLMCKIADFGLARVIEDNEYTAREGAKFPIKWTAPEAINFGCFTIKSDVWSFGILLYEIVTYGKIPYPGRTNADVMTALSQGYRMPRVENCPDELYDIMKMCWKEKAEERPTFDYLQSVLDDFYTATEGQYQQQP

Sequence of Serine/threonine-protein kinase 38 (Homo sapiens) (Q15208 2-465 limits assumed): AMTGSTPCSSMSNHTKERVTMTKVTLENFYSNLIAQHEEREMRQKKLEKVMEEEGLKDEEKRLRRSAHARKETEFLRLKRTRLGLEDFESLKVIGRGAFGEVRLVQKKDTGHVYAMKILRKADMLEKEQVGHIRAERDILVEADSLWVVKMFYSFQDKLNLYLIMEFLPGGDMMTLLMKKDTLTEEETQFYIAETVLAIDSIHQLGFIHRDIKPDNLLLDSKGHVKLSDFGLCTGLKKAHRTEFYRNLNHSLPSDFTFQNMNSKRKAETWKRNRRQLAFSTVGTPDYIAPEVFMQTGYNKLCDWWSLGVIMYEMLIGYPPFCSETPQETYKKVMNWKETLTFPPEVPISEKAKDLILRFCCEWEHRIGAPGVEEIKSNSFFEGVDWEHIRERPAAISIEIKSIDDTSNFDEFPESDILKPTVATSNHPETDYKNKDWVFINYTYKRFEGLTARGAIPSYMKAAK
Sequence of Serine/threonine-protein kinase 26 (Homo sapiens) (Q9P289 2-416 limits assumed): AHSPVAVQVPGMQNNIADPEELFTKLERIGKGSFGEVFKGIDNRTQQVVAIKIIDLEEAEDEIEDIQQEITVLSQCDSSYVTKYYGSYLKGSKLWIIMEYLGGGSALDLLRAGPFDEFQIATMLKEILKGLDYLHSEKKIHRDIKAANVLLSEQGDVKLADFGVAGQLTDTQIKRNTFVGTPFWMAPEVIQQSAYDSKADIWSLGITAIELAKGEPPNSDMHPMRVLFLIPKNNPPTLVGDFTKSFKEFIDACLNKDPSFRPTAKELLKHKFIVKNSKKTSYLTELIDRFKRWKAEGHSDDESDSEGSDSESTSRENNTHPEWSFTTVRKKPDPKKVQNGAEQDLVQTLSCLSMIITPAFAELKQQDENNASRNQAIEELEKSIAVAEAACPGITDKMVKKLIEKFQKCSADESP
Sequence of Phosphatidylinositol 4,5-bisphosphate 3-kinase catalytic subunit beta isoform (Homo sapiens) (P42338 whole entry, looked up, canonical isoform): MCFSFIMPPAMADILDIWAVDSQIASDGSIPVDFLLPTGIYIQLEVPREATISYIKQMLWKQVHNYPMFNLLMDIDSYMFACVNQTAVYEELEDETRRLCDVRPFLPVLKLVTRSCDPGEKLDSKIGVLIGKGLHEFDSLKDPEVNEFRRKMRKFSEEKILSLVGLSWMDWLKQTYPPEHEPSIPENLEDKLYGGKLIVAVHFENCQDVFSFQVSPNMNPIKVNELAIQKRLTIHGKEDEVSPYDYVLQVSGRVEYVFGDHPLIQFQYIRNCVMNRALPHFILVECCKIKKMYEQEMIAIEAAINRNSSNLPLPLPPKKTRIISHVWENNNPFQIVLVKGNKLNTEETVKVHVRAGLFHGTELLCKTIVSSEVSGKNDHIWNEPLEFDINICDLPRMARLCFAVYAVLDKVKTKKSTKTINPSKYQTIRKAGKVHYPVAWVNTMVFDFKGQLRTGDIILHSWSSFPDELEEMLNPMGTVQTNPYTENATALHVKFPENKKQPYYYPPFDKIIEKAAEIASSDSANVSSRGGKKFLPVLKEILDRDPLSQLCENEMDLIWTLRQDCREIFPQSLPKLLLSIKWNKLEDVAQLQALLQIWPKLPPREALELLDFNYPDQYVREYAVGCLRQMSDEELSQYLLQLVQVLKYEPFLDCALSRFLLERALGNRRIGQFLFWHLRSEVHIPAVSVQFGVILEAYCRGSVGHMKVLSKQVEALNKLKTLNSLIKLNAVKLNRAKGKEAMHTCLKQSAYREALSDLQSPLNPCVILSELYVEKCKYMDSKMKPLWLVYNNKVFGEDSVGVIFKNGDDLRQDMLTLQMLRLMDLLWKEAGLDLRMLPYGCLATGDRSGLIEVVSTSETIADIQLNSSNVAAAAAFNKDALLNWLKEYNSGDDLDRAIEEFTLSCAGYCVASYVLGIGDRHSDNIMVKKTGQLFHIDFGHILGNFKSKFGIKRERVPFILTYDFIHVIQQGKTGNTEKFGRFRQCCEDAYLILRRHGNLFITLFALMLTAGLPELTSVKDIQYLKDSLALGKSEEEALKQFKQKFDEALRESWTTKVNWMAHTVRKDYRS
Sequence of Cyclin-dependent kinase 10 (Homo sapiens) (Q15131 whole entry): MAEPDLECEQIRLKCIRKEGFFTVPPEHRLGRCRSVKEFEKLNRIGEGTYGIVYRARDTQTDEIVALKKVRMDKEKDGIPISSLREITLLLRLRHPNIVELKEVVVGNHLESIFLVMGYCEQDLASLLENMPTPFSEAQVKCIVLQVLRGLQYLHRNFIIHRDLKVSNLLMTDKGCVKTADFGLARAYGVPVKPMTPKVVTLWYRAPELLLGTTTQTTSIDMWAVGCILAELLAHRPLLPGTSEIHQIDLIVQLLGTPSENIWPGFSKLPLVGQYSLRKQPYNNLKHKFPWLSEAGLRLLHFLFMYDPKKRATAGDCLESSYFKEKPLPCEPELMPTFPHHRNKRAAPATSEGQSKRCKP
Sequence of Tyrosine-protein kinase ABL2 (P42684 whole entry): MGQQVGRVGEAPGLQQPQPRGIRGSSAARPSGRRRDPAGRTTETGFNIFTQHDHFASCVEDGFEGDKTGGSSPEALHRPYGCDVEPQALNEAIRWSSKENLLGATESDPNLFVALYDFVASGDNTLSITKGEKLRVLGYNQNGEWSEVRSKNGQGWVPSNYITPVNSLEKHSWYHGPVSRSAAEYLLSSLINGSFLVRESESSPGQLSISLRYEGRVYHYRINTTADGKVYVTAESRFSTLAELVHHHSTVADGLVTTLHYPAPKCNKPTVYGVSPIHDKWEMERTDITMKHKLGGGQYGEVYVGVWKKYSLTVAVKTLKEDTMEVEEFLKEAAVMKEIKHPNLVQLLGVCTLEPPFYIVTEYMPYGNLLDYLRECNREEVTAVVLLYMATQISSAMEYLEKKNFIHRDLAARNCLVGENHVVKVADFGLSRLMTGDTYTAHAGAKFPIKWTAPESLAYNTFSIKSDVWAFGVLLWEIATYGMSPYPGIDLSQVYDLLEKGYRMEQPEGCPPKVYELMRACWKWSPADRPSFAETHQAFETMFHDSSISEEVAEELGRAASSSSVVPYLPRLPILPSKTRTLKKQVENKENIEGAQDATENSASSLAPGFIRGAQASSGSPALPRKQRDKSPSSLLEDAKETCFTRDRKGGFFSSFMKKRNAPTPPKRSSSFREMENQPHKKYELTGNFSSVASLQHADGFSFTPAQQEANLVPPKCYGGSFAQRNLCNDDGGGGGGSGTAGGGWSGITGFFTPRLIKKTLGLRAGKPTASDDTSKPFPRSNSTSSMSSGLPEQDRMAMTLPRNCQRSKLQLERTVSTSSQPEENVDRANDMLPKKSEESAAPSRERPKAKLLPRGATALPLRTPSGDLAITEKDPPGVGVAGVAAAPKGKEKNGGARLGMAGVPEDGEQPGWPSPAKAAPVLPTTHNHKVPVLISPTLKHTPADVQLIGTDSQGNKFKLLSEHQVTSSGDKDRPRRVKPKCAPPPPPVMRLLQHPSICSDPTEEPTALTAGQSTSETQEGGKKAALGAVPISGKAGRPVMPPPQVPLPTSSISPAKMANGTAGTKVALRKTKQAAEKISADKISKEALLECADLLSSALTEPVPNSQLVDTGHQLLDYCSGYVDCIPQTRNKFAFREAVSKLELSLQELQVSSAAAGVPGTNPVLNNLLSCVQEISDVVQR
Sequence of Tyrosine-protein kinase Fyn (Homo sapiens) (P06241 2-537 limits assumed): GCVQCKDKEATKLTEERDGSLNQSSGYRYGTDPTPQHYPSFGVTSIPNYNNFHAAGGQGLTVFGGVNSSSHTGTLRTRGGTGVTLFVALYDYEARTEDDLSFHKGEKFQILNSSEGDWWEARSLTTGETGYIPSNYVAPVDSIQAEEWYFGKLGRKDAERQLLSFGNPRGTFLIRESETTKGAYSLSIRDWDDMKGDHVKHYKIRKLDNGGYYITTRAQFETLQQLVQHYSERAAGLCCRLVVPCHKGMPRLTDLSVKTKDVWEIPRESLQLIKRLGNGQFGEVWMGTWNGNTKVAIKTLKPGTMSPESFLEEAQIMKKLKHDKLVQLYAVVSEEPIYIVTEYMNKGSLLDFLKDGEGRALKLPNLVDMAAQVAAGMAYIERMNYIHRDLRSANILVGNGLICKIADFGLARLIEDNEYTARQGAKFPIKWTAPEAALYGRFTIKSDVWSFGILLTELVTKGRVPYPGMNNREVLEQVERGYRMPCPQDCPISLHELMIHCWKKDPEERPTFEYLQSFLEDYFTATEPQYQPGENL

The inhibition is the change of the read-out against control, counted positive when it falls. As usually defined, the IC50 is the point on the concentration scale where inhibition reaches its midpoint. As for `CCN1CCN(Cc2ccc(NC(=O)c3ccc(C)c(/C=C/c4cnc5[nH]ccc5c4OC)c3)cc2C(F)(F)F)CC1`, the inhibition in test [1] is -5.6%; in test [2], 38.5%; in test [3] it was 3.3%; in [4], 72.6%; in [5], 11.5%; in test [6], over 98%. In addition, the inhibition came to 18.3% in [7], 12.8% in test [8] and 52.5% in [9]. The IC50 in test [10] stood at 29.5 nM.
On to `CCN1CCN(Cc2ccc(NC(=O)c3ccc(C)c(Oc4ccnc5[nH]ccc45)c3)cc2C(F)(F)F)CC1`, for which the inhibition in test [1] is 19.1%; in test [2], 3.1%; in test [3], -0.8%; in test [4], 36.5%; in test [5] it was 65.4%; in test [6] it was over 98%. Besides, the values for the inhibition in test [7], in test [8] and in [9] were 31.3%, 14.8% and 44.8%, respectively. In test [10], the IC50 turned out to be 12.9 nM.
